Measured values from ChEMBL document CHEMBL4325904 (Eur J Med Chem, 2019).
pIC50: −log10 of the molar value. Active and inactive are the calls of the source. The calls are words filed in the database; no cut-off is given here.

What was measured:
Histone deacetylase 5 = Histone deacetylase 5 (Homo sapiens, UniProt Q9UQL6); experiment: Inhibition of recombinant C-terminal His-tagged human HDAC5 (656 to 1122 residues) expressed in insect cells using Boc-K(Ac)-AMC as substrate by fluorimetric assay
Homo sapiens [1] = species: Homo sapiens; experiment: Selectivity ratio of IC50 for recombinant N-terminal GST-tagged /C-terminal His-tagged human HDAC4 (627 to 1084 residues) to IC50 for recombinant N-terminal GST-tagged human HDAC6 (1 to 1215 residues)
[2] = biological target: T1, Protein deacetylase HDAC6 (Homo sapiens, UniProt Q9UBN7); experiment: Inhibition of recombinant N-terminal GST-tagged human HDAC6 (1 to 1215 residues) expressed in Baculovirus infected insect cells using RHKK-Ac as substrate by fluorimetric assay
T1 sequence (Q9UBN7 whole entry): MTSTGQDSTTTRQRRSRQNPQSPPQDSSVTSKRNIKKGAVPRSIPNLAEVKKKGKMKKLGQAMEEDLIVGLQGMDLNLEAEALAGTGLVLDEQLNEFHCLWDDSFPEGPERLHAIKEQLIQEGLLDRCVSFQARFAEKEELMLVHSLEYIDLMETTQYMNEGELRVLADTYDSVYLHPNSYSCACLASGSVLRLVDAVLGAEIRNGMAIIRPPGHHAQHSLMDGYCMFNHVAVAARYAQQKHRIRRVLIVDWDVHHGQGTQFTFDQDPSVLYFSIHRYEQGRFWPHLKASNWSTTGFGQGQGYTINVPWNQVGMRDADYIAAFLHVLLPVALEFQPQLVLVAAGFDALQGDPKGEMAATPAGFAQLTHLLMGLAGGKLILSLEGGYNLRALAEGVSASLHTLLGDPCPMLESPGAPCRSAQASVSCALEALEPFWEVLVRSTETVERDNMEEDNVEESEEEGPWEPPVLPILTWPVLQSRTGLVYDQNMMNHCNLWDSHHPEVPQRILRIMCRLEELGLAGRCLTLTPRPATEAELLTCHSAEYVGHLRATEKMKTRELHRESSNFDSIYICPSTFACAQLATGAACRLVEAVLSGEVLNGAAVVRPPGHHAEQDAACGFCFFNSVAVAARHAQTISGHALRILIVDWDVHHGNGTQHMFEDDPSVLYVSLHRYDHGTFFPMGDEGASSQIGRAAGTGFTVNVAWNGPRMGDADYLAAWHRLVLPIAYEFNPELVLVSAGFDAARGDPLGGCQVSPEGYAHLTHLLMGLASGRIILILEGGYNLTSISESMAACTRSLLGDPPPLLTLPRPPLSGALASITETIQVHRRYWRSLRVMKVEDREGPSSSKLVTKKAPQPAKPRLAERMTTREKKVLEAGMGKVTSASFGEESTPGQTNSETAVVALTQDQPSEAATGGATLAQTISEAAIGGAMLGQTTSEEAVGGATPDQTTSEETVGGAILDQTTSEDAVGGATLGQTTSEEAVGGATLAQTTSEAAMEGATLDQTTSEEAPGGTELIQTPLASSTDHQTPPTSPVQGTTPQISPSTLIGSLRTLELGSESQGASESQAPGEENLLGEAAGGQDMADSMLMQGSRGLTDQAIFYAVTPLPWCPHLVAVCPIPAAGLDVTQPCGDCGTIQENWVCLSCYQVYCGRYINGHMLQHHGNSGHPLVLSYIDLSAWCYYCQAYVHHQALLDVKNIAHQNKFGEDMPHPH

Histone deacetylase 4 = Histone deacetylase 4 (Homo sapiens, UniProt P56524); experiment: Inhibition of recombinant N-terminal GST-tagged /C-terminal His-tagged human HDAC4 (627 to 1084 residues) expressed in Baculovirus infected insect cells using Boc-Lys(trifluoroacetyl)-AMC as substrate by fluorimetric assay
[3] = biological target: T2, Polyamine deacetylase HDAC10 (Homo sapiens, UniProt Q969S8); experiment: Inhibition of human HDAC10 using RHKK-Ac as substrate by fluorimetric assay
T2 sequence (Q969S8 whole entry): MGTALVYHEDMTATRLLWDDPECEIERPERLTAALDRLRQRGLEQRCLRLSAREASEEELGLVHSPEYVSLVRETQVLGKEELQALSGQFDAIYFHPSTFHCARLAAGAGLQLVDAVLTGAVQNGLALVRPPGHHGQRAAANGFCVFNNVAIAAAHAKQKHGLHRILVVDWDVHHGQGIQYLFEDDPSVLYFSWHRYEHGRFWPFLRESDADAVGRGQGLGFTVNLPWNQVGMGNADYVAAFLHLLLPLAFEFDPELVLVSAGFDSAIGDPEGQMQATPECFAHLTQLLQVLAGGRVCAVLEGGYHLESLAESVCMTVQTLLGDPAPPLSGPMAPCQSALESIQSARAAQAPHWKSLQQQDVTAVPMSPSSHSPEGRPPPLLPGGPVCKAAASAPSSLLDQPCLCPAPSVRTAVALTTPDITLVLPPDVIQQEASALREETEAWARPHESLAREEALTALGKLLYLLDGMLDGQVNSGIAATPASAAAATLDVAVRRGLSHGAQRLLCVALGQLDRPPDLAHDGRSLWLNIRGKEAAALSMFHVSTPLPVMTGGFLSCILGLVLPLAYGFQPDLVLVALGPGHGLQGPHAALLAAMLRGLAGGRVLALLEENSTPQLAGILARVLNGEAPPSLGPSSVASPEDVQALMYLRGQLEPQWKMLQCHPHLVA

Kasumi 1 = experiment: Antiproliferative activity against human Kasumi-1 cells after 72 hrs by resazurin dye-based assay; type: functional, cell-based; settings: Kasumi 1, 72 h
Procedure, shortened: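 KASUMI-1 cells incubated with compounds for 72 hr; viability read with resazurin reagent. IC50 taken as the mean of three experiments, each run in duplicate.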

Danio rerio = experiment: Antiangiogenic activity in zebrafish embryo assessed as effect on blood vessel development at 10 uM administered from 24 to 50 hrs post fertilization for 24 hrs and measured after 72 hrs by alkaline phosphatase assay; type: functional, organism-based
Procedure, shortened: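 Zebrafish embryos exposed at 10 µM from 24–50 hpf alongside vehicle-only controls; at 72 hpf embryos stained with alkaline phosphatase to visualise blood vessels.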

Homo sapiens [4] = species: Homo sapiens; experiment: Selectivity ratio of IC50 for human recombinant full length C-terminal His-tagged HDAC3 (1 to 428 residues)/N-terminal GST-tagged NCOR2 (395 to 489 residues) to IC50 for recombinant N-terminal GST-tagged human HDAC6 (1 to 1215 residues)

Chain of Histone deacetylase 4 (P56524 whole entry, the tested form may be a part): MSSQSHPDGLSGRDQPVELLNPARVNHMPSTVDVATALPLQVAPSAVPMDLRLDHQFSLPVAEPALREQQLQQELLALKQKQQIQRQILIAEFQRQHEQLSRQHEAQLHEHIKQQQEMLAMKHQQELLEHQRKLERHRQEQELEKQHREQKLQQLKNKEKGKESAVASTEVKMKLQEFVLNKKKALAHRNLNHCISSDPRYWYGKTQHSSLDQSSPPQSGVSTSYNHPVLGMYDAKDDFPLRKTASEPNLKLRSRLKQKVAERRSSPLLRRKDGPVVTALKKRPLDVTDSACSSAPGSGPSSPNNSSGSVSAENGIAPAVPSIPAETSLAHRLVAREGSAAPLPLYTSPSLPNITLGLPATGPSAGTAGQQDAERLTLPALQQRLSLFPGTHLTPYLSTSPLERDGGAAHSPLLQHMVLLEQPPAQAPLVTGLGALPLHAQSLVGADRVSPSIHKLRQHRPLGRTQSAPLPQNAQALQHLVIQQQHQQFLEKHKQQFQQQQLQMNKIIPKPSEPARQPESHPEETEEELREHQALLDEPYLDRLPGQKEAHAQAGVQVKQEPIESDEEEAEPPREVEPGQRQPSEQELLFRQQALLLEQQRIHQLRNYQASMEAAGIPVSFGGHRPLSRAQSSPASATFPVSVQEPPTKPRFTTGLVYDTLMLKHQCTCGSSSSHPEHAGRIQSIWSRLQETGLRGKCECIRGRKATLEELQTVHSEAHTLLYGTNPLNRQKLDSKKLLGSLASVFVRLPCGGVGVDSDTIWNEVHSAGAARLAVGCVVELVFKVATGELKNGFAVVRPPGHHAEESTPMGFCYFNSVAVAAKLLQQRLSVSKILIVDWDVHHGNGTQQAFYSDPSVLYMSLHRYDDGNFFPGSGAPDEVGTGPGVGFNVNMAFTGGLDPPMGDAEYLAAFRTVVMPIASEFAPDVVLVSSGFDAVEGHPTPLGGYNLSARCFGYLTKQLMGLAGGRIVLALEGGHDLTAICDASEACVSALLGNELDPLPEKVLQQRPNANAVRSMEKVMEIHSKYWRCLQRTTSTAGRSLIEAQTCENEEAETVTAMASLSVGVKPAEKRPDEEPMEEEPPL
Chain of Histone deacetylase 5 (Q9UQL6 whole entry, the tested form may be a part): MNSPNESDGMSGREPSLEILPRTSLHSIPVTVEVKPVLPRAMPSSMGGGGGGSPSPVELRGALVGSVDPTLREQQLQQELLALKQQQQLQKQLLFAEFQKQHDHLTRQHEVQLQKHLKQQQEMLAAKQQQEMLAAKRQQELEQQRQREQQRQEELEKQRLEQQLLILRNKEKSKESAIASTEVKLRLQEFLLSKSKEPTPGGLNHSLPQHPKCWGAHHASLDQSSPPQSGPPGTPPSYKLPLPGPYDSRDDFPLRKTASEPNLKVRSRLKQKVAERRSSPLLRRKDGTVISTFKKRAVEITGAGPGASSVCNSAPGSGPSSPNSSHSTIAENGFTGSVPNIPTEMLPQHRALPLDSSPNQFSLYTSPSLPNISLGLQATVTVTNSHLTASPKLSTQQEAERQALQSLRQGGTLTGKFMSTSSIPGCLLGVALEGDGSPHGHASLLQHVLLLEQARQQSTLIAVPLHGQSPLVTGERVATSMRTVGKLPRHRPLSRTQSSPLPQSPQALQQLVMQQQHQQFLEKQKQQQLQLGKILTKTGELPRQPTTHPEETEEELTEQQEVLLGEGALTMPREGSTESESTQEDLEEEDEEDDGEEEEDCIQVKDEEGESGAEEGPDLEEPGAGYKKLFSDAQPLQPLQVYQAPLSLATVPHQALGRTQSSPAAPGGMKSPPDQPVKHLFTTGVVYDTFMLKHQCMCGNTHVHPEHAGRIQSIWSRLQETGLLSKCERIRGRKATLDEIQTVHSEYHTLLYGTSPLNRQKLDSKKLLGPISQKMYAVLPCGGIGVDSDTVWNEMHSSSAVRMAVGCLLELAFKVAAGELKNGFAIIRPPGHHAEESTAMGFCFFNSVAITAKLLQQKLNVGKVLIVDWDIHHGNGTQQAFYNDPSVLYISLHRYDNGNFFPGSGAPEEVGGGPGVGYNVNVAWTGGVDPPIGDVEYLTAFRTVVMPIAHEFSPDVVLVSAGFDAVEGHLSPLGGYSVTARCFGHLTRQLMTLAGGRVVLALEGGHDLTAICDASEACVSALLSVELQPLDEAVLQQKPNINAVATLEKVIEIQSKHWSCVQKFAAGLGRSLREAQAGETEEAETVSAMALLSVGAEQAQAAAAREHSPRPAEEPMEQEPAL

Row | pIC50 (Histone deacetylase 5) | Ratio IC50 (Homo sapiens [1]) | pIC50 [2] | pIC50 (Histone deacetylase 4) | pIC50 [3] | Activity (Danio rerio) | Ratio IC50 (Homo sapiens [4]) | Compound | pIC50 (Kasumi 1)
1 | 5.47 | 1500 | 8.46 | 5.26 | 6.18 | Active | 100 to 103 | O=C(CCCCCN1C(=O)c2cccc3c(NCc4ccccc4)ccc(c23)C1=O)NO | 6.44
2 | 5.28 | > 2000 | 8.32 | < 5.00 | 6.49 | Active | 23 | CCCNc1ccc2c3c(cccc13)C(=O)N(CCCCCC(=O)NO)C2=O | 7.02
